Tests used:
mouse platelets [1] = experiment: Serotonin secretion; type: cell-based; conditions: 2.5 or 5 μM
mouse platelets [2] = experiment: Flow cytometry of P-selectin exposure and αIIbβ3 integrin activation; type: cell-based
Procedure, shortened: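 Washed mouse platelets (2 × 10^8/mL in HEPES-Tyrode; C57BL/6 or Ero1α/β-null) were pretreated 20 min at 37°C with 0.1% DMSO vehicle or test compound. Agonist was added for 5 min at 37°C. Cells were stained 15 min with labelled anti-P-selectin or JON/A (activated αIIbβ3) and read by flow cytometry as geometric mean fluorescence intensity.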

C57BL/6 mice [3] = experiment: FeCl3-induced carotid arterial thrombosis; type: in vivo, mouse; conditions: for time to occlusion (TTO): iv 0.3 μg/g BW
Procedure, shortened: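 Male and female mice, 8–12 weeks, were anaesthetised with ip ketamine/xylazine. A 2 × 2 mm filter disc carrying 1.2 μL of 7 or 10% FeCl3 was placed on the carotid artery for 2 min. Flow was monitored by Doppler flow meter. TTO was the time from disc removal to stable occlusion (no flow for 5 min).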

Amplex Red assay = type: biochemical; conditions: Figure 1M, concentration not given
C57BL/6 mice [4] = experiment: Ex vivo platelet activation after intravenous injection; type: in vivo, mouse; conditions: iv 0.3 μg/g BW; blood collected 10 min later
Procedure, shortened: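 C57BL/6 mice (8–12 weeks, both sexes) received iv vehicle (1% DMSO in saline) or test compound at 0.3 μg/g BW. Blood was drawn 10 min later and washed platelets were isolated. Platelets were stimulated with agonist for 5 min at 37°C and stained 15 min for P-selectin and activated αIIbβ3 (JON/A). Flow cytometry read-out was geometric mean fluorescence intensity.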

mouse blood = experiment: Flow chamber assay on collagen-coated surfaces under arterial shear; type: cell-based; conditions: 5 μM, 50 dyne/cm^2
Procedure, shortened: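 Plates were coated with fibrillar type 1 collagen (100 μg/mL, 1 h, 37°C) and washed with PBS/0.05% BSA. ACD-anticoagulated blood was treated 15 min at 37°C with 0.1% DMSO vehicle or 5 μM test compound, then labelled with 1 μM DiOC6 for 5 min. After adding 6 mM CaCl2 and 3 mM MgCl2, blood was perfused at 50 dyne/cm2 (mouse blood: 2 min). Surface coverage and thrombus volume were measured by epifluorescence.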

human platelets = experiment: Ca2+ mobilization; type: cell-based
mouse platelets [5] = experiment: Analysis of cell viability; type: cell-based; conditions: 5 μM; incubation 20 minutes to 24 hours
Procedure, shortened: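 Platelets were isolated from ACD blood of C57BL/6, WT control or Ero1α/β CKO mice (8–12 weeks) and washed in HEPES-Tyrode buffer at 2 × 10^8 cells/mL. They were incubated at 37°C with vehicle (0.1% DMSO) or test compound for various times. Cells were then labelled with FITC-annexin V for 20 min and read by flow cytometry.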

Structure (SMILES): O=C(O)c1cc(N2N=C(C(F)(F)F)/C(=C/c3ccc(-c4ccccc4)o3)C2=O)ccc1Cl [EN460]
- serotonin secretion from resting platelets (mouse platelets [1]; no agonist): enhanced serotonin secretion from resting platelets
- serotonin secretion from activated platelets (mouse platelets [1]; thrombin or CRP): either enhancing or inhibiting secretion
- P-selectin exposure and αIIbβ3 integrin activation (mouse platelets [2]; 1-5 µM, low agonist: 0.01 U/mL thrombin, 0.025 μg/mL CRP, 0.5 μM U46619, 0.5 μM A23187, concentration-dependent): inhibited
- P-selectin exposure and αIIbβ3 integrin activation (mouse platelets [2]; 2.5 or 5 μM, high agonist: thrombin 0.1 U/mL or CRP 0.2 μg/mL, weaker effect): still observed
- P-selectin exposure and αIIbβ3 integrin activation in resting platelets (mouse platelets [2]; M6766 5 μM, EN460 2.5 or 5 μM, no agonist): appeared to enhance both events
- carotid arterial thrombosis (time to occlusion) (C57BL/6 mice [3]; 0.1 μg/g BW, 7% FeCl3): did not inhibit carotid arterial thrombosis
- time to occlusion (TTO) (C57BL/6 mice [3]; 7% FeCl3): significantly prolonged the time to occlusion
- time to occlusion (TTO) (C57BL/6 mice [3]; 10% FeCl3): did not affect TTO
- inhibition of H2O2 activity (Amplex Red assay): inhibits H2O2 activity
- P-selectin exposure and αIIbβ3 integrin activation following thrombin stimulation (ex vivo) (C57BL/6 mice [4]): moderate but significant reduction
- surface coverage and volume of platelet thrombi (mouse blood): significantly reduced
- thrombin-induced Ca2+ influx (human platelets; 0.5 μM): reduced thrombin-induced Ca^2+ influx
- Ca2+ release and influx (human platelets; 2 or 5 μM, activated human platelets): significantly inhibited both Ca^2+ release and influx
- annexin V binding (platelet viability) (mouse platelets [5]): markedly increased annexin V binding within 20 min

From publication PMC12393906 (Molecular Therapy, 2025)
